A short description of data set [1]: Lipophilicity, log P of the compound. The data set is classed as physicochemical. The following applies: octanol/water. A digest of the protocol: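 Measured by reversed-phase HPLC on a C18 column at 40 °C, 1.0 mL/min. Gradient over 5 min from 99% 5 mM ammonium acetate pH 7 to 99% 5 mM ammonium acetate in acetonitrile. logP read from a calibration curve of retention times for compounds with known shake-flask octanol–water values.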

Data set [2] deals with Aphis gossypii. In words: Insecticidal activity against Aphis gossypii glover in cotton/melon plant. Format: functional, organism-based. The method, boiled down: (§1)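 Combined contact/systemic (CON/SYS) plant assay. Test compound applied to give good foliar and soil coverage, so both contact and soil systemic exposure occur. Aphis gossypii on cotton plants; Myzus persicae on radish plants 12–15 days old, treated the same way. Run in triplicate, rates 3–5× apart where possible. Units dried 1 h, capped, held 6 days at 19–21 °C and 50–70% RH.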

Data set [3] concerns Myzus persicae. In words: Insecticidal activity against Myzus persicae Sulzer in raddish plant. Format: functional, organism-based. The method, boiled down: as §1
For data set [4], the system named is Myzus persicae. The experiment in a line: Insecticidal activity against Myzus persicae Sulzer in raddish plant assessed as mortality at 250 ppm by systemic plant assay. The data set is classed as functional. The method, boiled down:
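Systemic-only (SYS) plant assay on Myzus persicae. Formulated compound applied directly to the soil, avoiding any direct contact with the aphids. Percent mortality recorded at 250 ppm.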

Data set [5] deals with Myzus persicae. The experiment in a line: Insecticidal activity against Myzus persicae Sulzer in raddish plant by combined contact/systemic plant assay. More on the design: unit not given here.
The subject of data set [6] is Myzus persicae. The description is as above. On the set-up: unit not given here. This is another data set of the same source.
Data set [7] relates to Aphis gossypii. In words: Insecticidal activity against Aphis gossypii glover in cotton/melon plant by combined contact/systemic plant assay.
The subject of data set [8] is Aphis gossypii. The data set is described as above. More on the design: unit not given here.
Data set [9] concerns Aphis gossypii. In words: Insecticidal activity against Aphis gossypii glover in cotton plant assessed as mortality at 250 ppm. The data set is classed as functional. The method, boiled down: as §1
Data set [10] has as its system Myzus persicae. The experiment in a line: Insecticidal activity against Myzus persicae Sulzer in raddish plant assessed as mortality at 250 ppm. The data set is classed as functional. A digest of the protocol: as §1
The subject of data set [11] is Myzus persicae. In words: Insecticidal activity against Myzus persicae Sulzer in raddish plant assessed as mortality at 50 ppm. The data set is classed as functional. The method, boiled down:
as §1

The test system of data set [12] is Aphis gossypii. The experiment in a line: Insecticidal activity against Aphis gossypii glover in cotton/melon plant assessed as mortality at 2 ppm. Format: functional. A digest of the protocol:
as §1

Data set [13] relates to Myzus persicae. The experiment in a line: Insecticidal activity against Myzus persicae Sulzer in raddish plant assessed as mortality at 100 ppm. Format: functional. The method, boiled down:
as §1

Data set [14] relates to Aphis gossypii. The experiment in a line: Insecticidal activity against Aphis gossypii glover in cotton/melon plant assessed as mortality at 100 ppm. The data set is classed as functional. A digest of the protocol: as §1
In data set [15] the test system is Aphis gossypii. In words: Insecticidal activity against Aphis gossypii glover in cotton/melon plant assessed as mortality at 50 ppm. Format: functional. A digest of the protocol: as §1

A value given as a limit tells only on which side of the number the result lay.

One may read the logP as a log measure of how a compound divides between an organic and an aqueous phase. For the molecule `CNC(=O)c1cc(Cl)cc(Cl)c1NC(=O)c1cc(F)nn1-c1ncccc1Cl`, the logP in data set [1] stood at 2.6. Besides, the EC50 in the data set on Aphis gossypii [2] is on record as 6.2 ppm; in the data set with Myzus persicae [3], 20.6 ppm. For the same molecule, in the data set with Myzus persicae [4], the Activity is given as 2%. Besides, the EC50 lower 95% confidence limit in the data set with Myzus persicae [5] was determined as 15.9; in the data set on Aphis gossypii [7] it was 4.4 ppm. Further, the values for the EC50 upper 95% confidence limit in the data set on Myzus persicae [6] and with Aphis gossypii [8] were 26.8 and 8.9, respectively.

Consider `CNC(=O)c1cc(Cl)cc(C)c1NC(=O)c1cc(F)nn1-c1ncccc1Cl`, for which the EC50 was > 100 ppm in the data set on Aphis gossypii [2] and > 300 ppm in the data set with Myzus persicae [3].

Regarding `CNC(=O)c1cc(F)cc(Cl)c1NC(=O)c1cc(Br)nn1-c1ncccc1Cl`, the logP in data set [1] is 2.6. In addition, the EC50 is given as 2.5 ppm in the data set with Aphis gossypii [2] and 7.8 ppm in the data set with Myzus persicae [3]. Further, the Activity with Myzus persicae [4] is on record as 2%. Further, the EC50 lower 95% confidence limit was 4 in the data set on Myzus persicae [5] and 1.1 ppm in the data set on Aphis gossypii [7]. Besides, the EC50 upper 95% confidence limit in the data set on Myzus persicae [6] is 23.2; in the data set on Aphis gossypii [8], 4.7.

Turning to `CNC(=O)c1cc(F)cc(F)c1NC(=O)c1cc(F)nn1-c1ncccc1Cl`, the EC50 with Aphis gossypii [2] and with Myzus persicae [3] was < 250 ppm throughout. Besides, the Activity came out at 70% in the data set on Aphis gossypii [9], 100% in the data set with Myzus persicae [10] and 80% in the data set on Myzus persicae [11].

The molecule `CNC(=O)c1cc(Cl)cc(Cl)c1NC(=O)c1cc(Br)nn1-c1ncccc1F` displayed a logP in data set [1] of 2.7. Besides, the EC50 in the data set with Aphis gossypii [2] is given as < 2 ppm; in the data set on Myzus persicae [3], 1.8 ppm. Further, the values for the Activity with Myzus persicae [4] and with Aphis gossypii [12] were 29% and 89%, respectively.

For the molecule `CNC(=O)c1cc(Cl)cc(Cl)c1NC(=O)c1cc(C(F)(F)F)nn1-c1ncccc1Cl`, the EC50 in the data set on Aphis gossypii [2] came out at 2.1 ppm; with Myzus persicae [3], 3.4 ppm. Moreover, the Activity with Myzus persicae [4] was determined as 74%. Also, the EC50 lower 95% confidence limit in the data set on Myzus persicae [5] is 2.7; in the data set with Aphis gossypii [7], 1.4 ppm. The EC50 upper 95% confidence limit with Myzus persicae [6] came out at 4.6; with Aphis gossypii [8], 3.5.

Regarding `CNC(=O)c1cc(Cl)cc(Cl)c1NC(=O)c1cc(Br)nn1-c1ncccc1Cl`, in data set [1], the logP was found to be 3. The EC50 amounted to 1.6 ppm in the data set with Aphis gossypii [2] and 2.1 ppm in the data set on Myzus persicae [3]. In addition, in the data set on Myzus persicae [4], the Activity was 22%. The EC50 lower 95% confidence limit in the data set on Myzus persicae [5] is 1.4; with Aphis gossypii [7] it was 0.9 ppm. Besides, the EC50 upper 95% confidence limit in the data set with Myzus persicae [6] is 3.2; in the data set on Aphis gossypii [8], 2.4.

Take `CNC(=O)c1cc(F)cc(Cl)c1NC(=O)c1cc(F)nn1-c1ncccc1Cl`: the EC50 in the data set on Aphis gossypii [2] and in the data set on Myzus persicae [3] was < 100 ppm in each case. Moreover, the Activity was determined as 65% in the data set with Myzus persicae [13] and 89% in the data set on Aphis gossypii [14].

On to `CNC(=O)c1cc(Cl)cc(Cl)c1NC(=O)c1cc(C(F)(F)F)nn1-c1ncccc1F`, for which the EC50 is recorded as 9.1 ppm in the data set with Aphis gossypii [2] and 3.4 ppm with Myzus persicae [3]. Also, in the data set on Myzus persicae [4], the Activity was found to be 58%. In addition, the EC50 lower 95% confidence limit with Myzus persicae [5] is 1.5; with Aphis gossypii [7] it was 5.8 ppm. Also, the EC50 upper 95% confidence limit is 7 with Myzus persicae [6] and 16.3 with Aphis gossypii [8].

In turn, `CNC(=O)c1cc(Cl)cc(F)c1NC(=O)c1cc(Br)nn1-c1ncccc1Cl` came in with a log partition coefficient (logP) in data set [1] of 2.9. Further, the EC50 with Aphis gossypii [2] is 5.5 ppm; with Myzus persicae [3], > 300 ppm. Further, the EC50 lower 95% confidence limit with Aphis gossypii [7] was 3 ppm. Moreover, the EC50 upper 95% confidence limit with Aphis gossypii [8] stood at 9.5.

In the case of `CNC(=O)c1cc(Cl)cc(C)c1NC(=O)c1cc(Br)nn1-c1ncccc1F`, the EC50 in the data set with Aphis gossypii [2] came to 3.7 ppm; in the data set on Myzus persicae [3], 11.3 ppm. For the same molecule, the Activity with Myzus persicae [4] is 29%. In addition, the EC50 lower 95% confidence limit in the data set on Myzus persicae [5] turned out to be 8.7; in the data set with Aphis gossypii [7] it was 2 ppm. For the same molecule, the EC50 upper 95% confidence limit came out at 15.2 with Myzus persicae [6] and 6.4 with Aphis gossypii [8].

Consider `CNC(=O)c1cc(F)cc(C)c1NC(=O)c1cc(Br)nn1-c1ncccc1Cl`, for which the EC50 in the data set on Aphis gossypii [2] is given as 11.3 ppm; in the data set with Myzus persicae [3] it was > 300 ppm. The Activity in the data set with Myzus persicae [4] is <80%. The EC50 lower 95% confidence limit with Aphis gossypii [7] was determined as 7.2 ppm. The EC50 upper 95% confidence limit with Aphis gossypii [8] came to 18.5.

`CNC(=O)c1cc(F)cc(C)c1NC(=O)c1cc(C(F)(F)F)nn1-c1ncccc1Cl`: the EC50 amounted to 63.4 ppm in the data set on Aphis gossypii [2] and 30.8 ppm in the data set with Myzus persicae [3]. Besides, the Activity in the data set on Myzus persicae [4] is on record as 8%. For the same molecule, the EC50 lower 95% confidence limit turned out to be 6.7 in the data set with Myzus persicae [5] and 26 ppm in the data set with Aphis gossypii [7]. The results for the EC50 upper 95% confidence limit with Myzus persicae [6] and with Aphis gossypii [8] were 84.3 and 201, respectively.

For the molecule `CNC(=O)c1cc(F)cc(Cl)c1NC(=O)c1cc(C(F)(F)F)nn1-c1ncccc1Cl`, the figures for the EC50 in the data set with Aphis gossypii [2] and with Myzus persicae [3] were 5.5 ppm and 9.2 ppm, respectively. In addition, in the data set on Myzus persicae [4], the Activity was 100%. Besides, the EC50 lower 95% confidence limit in the data set with Myzus persicae [5] turned out to be 7.2; in the data set with Aphis gossypii [7], 4 ppm. The EC50 upper 95% confidence limit worked out at 12.9 with Myzus persicae [6] and 8.1 in the data set on Aphis gossypii [8].

Regarding `CNC(=O)c1cc(F)cc(F)c1NC(=O)c1cc(Br)nn1-c1ncccc1Cl`, the figures for the EC50 with Aphis gossypii [2] and in the data set on Myzus persicae [3] were < 50 ppm and < 250 ppm, respectively. In addition, the Activity amounted to 14% in the data set with Myzus persicae [4] and 85% in the data set with Aphis gossypii [15].

On to `CNC(=O)c1cc(Cl)cc(C)c1NC(=O)c1cc(Br)nn1-c1ncccc1Cl` [CHLORANTRANILIPROLE], for which, in data set [1], the logP amounted to 3. Further, the EC50 turned out to be 3.1 ppm in the data set on Aphis gossypii [2] and 12.4 ppm with Myzus persicae [3]. Also, the Activity in the data set on Myzus persicae [4] amounted to 12%.

Turning to `O=[N+]([O-])/N=C1\NCCN1Cc1ccc(Cl)nc1` [IMIDACLOPRID], the EC50 with Aphis gossypii [2] is listed as 0.4 ppm; in the data set on Myzus persicae [3], 0.3 ppm.

Source of the values: ChEMBL document CHEMBL1143958, “Synthesis of insecticidal fluorinated anthranilic diamides” (Bioorg Med Chem, 2008).
